ChEMBL document CHEMBL1133118 (J Med Chem, 2000)

Tests used:
Adenosine receptor A2a [1] = biological target: T1, Adenosine receptor A2a (Homo sapiens, UniProt P29274); test: Displacement of [3H]-SCH- 58261 from human adenosine A2A receptor expressed in CHO cells; range 0.65-1.06; type: cell-based
Summary of the method: (§1)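 Membranes from CHO cells stably expressing human A2A receptor, grown in DMEM/F12 without nucleosides, resuspended in 50 mM Tris HCl, 10 mM MgCl2, pH 7.4; 50 μg protein/assay. Competition with [3H]SCH 58261 at 6–8 or more compound concentrations, 60 min at 25 °C; nonspecific binding with 50 μM NECA. Filtration on GF/B filters, scintillation counting; n=3-6.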

[2] = biological target: Adenosine receptors; A2b & A3 (Homo sapiens) (UniProt P29275+P0DMS8); test: Ratio of binding affinity of human A2B receptor to that of human A3 receptor; type: protein assay
Summary of the method: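 Ki ratio, n=3-6, 6–8 concentrations. A2B in HEK-293 membranes (20 μg): 40 nM [3H]DPCPX, 50 mM Tris HCl, 10 mM MgCl2, 1 mM EDTA, 0.1 mM benzamidine pH 7.4, 2 IU/mL adenosine deaminase, 60 min at 25 °C, nonspecific with 100 μM NECA. A3 in CHO membranes (50 μg): 1 nM [3H]MRE3008-F20, 120 min at 4 °C.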

Adenosine receptor A3 [3] = biological target: T2, Adenosine receptor A3 (Homo sapiens, UniProt P0DMS8); test: Displacement of [3H]MRE3008-F20 from human adenosine A3 receptor expressed in CHO cells; range 691-952; type: cell-based
T2 sequence (P0DMS8 whole entry): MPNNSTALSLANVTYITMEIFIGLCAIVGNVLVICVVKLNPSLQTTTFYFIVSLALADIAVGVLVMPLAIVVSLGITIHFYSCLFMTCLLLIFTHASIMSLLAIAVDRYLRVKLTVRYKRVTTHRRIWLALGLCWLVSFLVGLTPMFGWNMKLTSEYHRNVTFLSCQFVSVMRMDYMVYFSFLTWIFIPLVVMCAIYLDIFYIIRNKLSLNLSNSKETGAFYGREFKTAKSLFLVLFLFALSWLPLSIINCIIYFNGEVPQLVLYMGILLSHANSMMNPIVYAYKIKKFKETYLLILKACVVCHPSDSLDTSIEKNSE

[4] = biological target: T3, Adenosine receptor A3 (Homo sapiens) (UniProt P0DMS8); test: Percentage of blockade by 1 uM of the inhibition by 100 nM IB-MECA-inhibited cAMP accumulation in CHO cells expressing human adenosine A3 receptor.; type: functional, cell-based
T3 sequence (whole entry): T2 sequence (P0DMS8 whole entry)
Summary of the method: (§2)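 CHO cells stably expressing human A3 receptor; membranes in 50 mM Tris HCl, 10 mM MgCl2, 1 mM EDTA pH 7.4 with 5 μM GTP, 0.5 mM […] and 2.0 IU/mL adenosine deaminase. Preincubated 10 min at 37 °C, then IB-MECA (100 nM) and/or antagonist with 1 mM ATP and 10 μM forskolin for 10 min. Boiled 2 min. cAMP read by [3H]cAMP competition with adrenal binding protein.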

Adenosine receptor A1 [5] = biological target: T4, Adenosine receptor A1 (Homo sapiens, UniProt P30542); test: Displacement of [3H]DPCPX from human adenosine A1 receptor expressed in CHO cells; range 4.72-6.23; type: cell-based
T4 sequence (P30542 whole entry): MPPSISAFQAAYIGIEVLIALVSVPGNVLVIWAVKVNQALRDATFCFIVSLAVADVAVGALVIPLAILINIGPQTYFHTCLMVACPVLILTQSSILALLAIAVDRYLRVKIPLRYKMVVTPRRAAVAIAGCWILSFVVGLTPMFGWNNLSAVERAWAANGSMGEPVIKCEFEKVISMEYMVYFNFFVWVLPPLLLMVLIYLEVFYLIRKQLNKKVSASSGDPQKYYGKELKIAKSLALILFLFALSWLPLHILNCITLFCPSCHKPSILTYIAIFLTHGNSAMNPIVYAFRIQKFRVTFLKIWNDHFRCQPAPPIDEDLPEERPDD

Adenosine receptor A2b [6] = biological target: T5, Adenosine receptor A2b (Homo sapiens, UniProt P29275); test: Displacement of [3H]-DPCPX from Adenosine A2b receptor expressed in CHO cells; range 8-18; type: cell-based; conditions: in the assay text read “HEK-293 cells” for “CHO cells”
T5 sequence (P29275 whole entry): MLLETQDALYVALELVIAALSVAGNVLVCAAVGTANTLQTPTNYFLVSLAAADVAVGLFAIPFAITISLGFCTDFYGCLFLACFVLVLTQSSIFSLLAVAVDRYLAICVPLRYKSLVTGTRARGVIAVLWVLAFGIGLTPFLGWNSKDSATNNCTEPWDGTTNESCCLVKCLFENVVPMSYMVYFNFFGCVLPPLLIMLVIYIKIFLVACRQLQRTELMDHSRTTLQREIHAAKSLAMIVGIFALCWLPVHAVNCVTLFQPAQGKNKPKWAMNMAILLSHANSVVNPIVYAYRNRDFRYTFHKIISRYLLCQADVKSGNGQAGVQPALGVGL
Summary of the method: (§3)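 Human recombinant A2B receptor was expressed in HEK-293 cell membranes (20 μg protein). Incubated with 40 nM [3H]DPCPX in 50 mM Tris HCl, 10 mM MgCl2, 1 mM EDTA, 0.1 mM benzamidine, pH 7.4, with 2 IU/mL adenosine deaminase, at least 6–8 test concentrations, 60 min, 25 °C. Nonspecific binding was taken with 100 μM NECA; n=3-6.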

[7] = biological target: Adenosine receptors; A1 & A3 (Homo sapiens) (UniProt P30542+P0DMS8); test: Ratio of binding affinity of human A1 receptor to that of human A3 receptor; type: protein assay
Summary of the method: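 Ki ratio from displacement in CHO membranes, 6–8 concentrations, n=3-6, filtration counting. A1: 1 nM [3H]DPCPX, 50 μg protein, 120 min at 25 °C, nonspecific with 10 μM CHA. A3: 1 nM [3H]MRE3008-F20, 50 μg protein, Tris/10 mM MgCl2 pH 7.4, 120 min at 4 °C, nonspecific with 1 μM MRE3008-F20.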

Adenosine receptor A3 [8] = biological target: T2, Adenosine receptor A3; test: Displacement of [3H]MRE3008-F20 from human adenosine A3 receptor expressed in CHO cells; range 0.51-0.70; type: cell-based
Adenosine receptor A3 [9] = biological target: T2, Adenosine receptor A3; test: Inhibition of cAMP accumulation in CHO cells expressing human adenosine A3 receptor; range 2.5-9.3; type: functional, cell-based
Adenosine receptor A2b [10] = biological target: T5, Adenosine receptor A2b; test: Displacement of [3H]DPCPX from Adenosine A2b receptor expressed in […]; range 188-320; type: cell-based; summary of the method: as §3
Adenosine receptor A3 [11] = biological target: T2, Adenosine receptor A3; test: Displacement of [3H]MRE3008-F20 from human adenosine A3 receptor expressed in CHO cells; range 1.42-1.79; type: cell-based
Adenosine receptor A2b [12] = biological target: T5, Adenosine receptor A2b; test: Displacement of [3H]DPCPX from Adenosine A2b receptor expressed in […]; range 107-210; type: cell-based
[13] = biological target: T3, Adenosine receptor A3 (Homo sapiens); conditions: CHO, 1 uM
Adenosine receptor A2a [14] = biological target: T1, Adenosine receptor A2a; test: Displacement of [3H]-SCH- 58261 from human adenosine A2A receptor expressed in CHO cells; range 160-210; type: cell-based
Summary of the method: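 CHO membranes expressing human A2A receptor (50 μg protein) in 50 mM Tris HCl, 10 mM MgCl2, pH 7.4, competed against [3H]SCH 58261. At least 6–8 test concentrations were used, with 60 min incubation at 25 °C. Nonspecific binding defined by 50 μM NECA; n=3-6.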

Adenosine receptor A3 [15] = biological target: T2, Adenosine receptor A3; test: Inhibition of cAMP accumulation in CHO cells expressing human adenosine A3 receptor; range 10.8-21.5; type: functional, cell-based
Adenosine receptor A3 [16] = biological target: T2, Adenosine receptor A3; test: Displacement of [3H]MRE3008-F20 from human adenosine A3 receptor expressed in CHO cells; […]; type: cell-based
Adenosine receptor A2b [17] = biological target: T5, Adenosine receptor A2b; test: Displacement of [3H]DPCPX from Adenosine A2b receptor expressed in […]; range 70-94; type: cell-based
Adenosine receptor A3 [18] = biological target: T2, Adenosine receptor A3; test: Inhibition of cAMP accumulation in CHO cells expressing human adenosine A3 receptor; type: functional, cell-based
[19] = biological target: T3, Adenosine receptor A3 (Homo sapiens); test: Percent reversal of 100 nM IB-MECA-inhibited cAMP accumulation in CHO cells expressing human adenosine A3 receptor at 1 uM; range 92-102; type: functional, cell-based; summary of the method: as §2
Adenosine receptor A1 [20] = biological target: T4, Adenosine receptor A1; test: Displacement of [3H]DPCPX from human adenosine A1 receptor expressed in CHO cells; range 6.5-8.7; type: cell-based
Adenosine receptor A2a [21] = biological target: T1, Adenosine receptor A2a; test: biochemical
Adenosine receptor A3 [22] = biological target: T2, Adenosine receptor A3; test: Inhibition of cAMP accumulation in CHO cells expressing human adenosine A3 receptor; range 1.1-3.8; type: functional, cell-based
Adenosine receptor A2b [23] = biological target: T5, Adenosine receptor A2b; test: Displacement of [3H]DPCPX from Adenosine A2b receptor expressed in […]; range 19-27; type: cell-based
Adenosine receptor A3 [24] = biological target: T2, Adenosine receptor A3; test: Displacement of [3H]MRE3008-F20 from human adenosine A3 receptor expressed in CHO cells; range 33-48; type: cell-based
Adenosine receptor A2a [25] = biological target: T1, Adenosine receptor A2a; test: Displacement of [3H]-SCH- 58261 from human adenosine A2A receptor expressed in CHO cells; range 85-164; type: cell-based; summary of the method: as §1
[26] = biological target: T3, Adenosine receptor A3 (Homo sapiens); conditions: CHO, 1 uM; remark: listed apart in the source
Adenosine receptor A2b [27] = biological target: T5, Adenosine receptor A2b; test: Displacement of [3H]DPCPX from Adenosine A2b receptor expressed in […]; range 55-68; type: cell-based; summary of the method: as §3
Adenosine receptor A1 [28] = biological target: T4, Adenosine receptor A1; test: Displacement of [3H]DPCPX from human adenosine A1 receptor expressed in CHO cells; range 83-120; type: cell-based
Adenosine receptor A2b [29] = biological target: T5, Adenosine receptor A2b; test: Displacement of [3H]-DPCPX from Adenosine A2b receptor expressed in […]; range 7.4-11.3; type: cell-based
[30] = biological target: T3, Adenosine receptor A3 (Homo sapiens); test: Percent reversal of 100 nM IB-MECA-inhibited cAMP accumulation in CHO cells expressing human adenosine A3 receptor at 1 uM; type: functional, cell-based; summary of the method: as §2
Adenosine receptor A3 [31] = biological target: T2, Adenosine receptor A3; test: Displacement of [3H]MRE3008-F20 from human adenosine A3 receptor expressed in CHO cells; range 664-738; type: cell-based
Adenosine receptor A1 [32] = biological target: T4, Adenosine receptor A1; test: Displacement of [3H]DPCPX from human adenosine A1 receptor expressed in CHO cells; range 1.72-2.36; type: cell-based

T1 sequence (P29274 whole entry): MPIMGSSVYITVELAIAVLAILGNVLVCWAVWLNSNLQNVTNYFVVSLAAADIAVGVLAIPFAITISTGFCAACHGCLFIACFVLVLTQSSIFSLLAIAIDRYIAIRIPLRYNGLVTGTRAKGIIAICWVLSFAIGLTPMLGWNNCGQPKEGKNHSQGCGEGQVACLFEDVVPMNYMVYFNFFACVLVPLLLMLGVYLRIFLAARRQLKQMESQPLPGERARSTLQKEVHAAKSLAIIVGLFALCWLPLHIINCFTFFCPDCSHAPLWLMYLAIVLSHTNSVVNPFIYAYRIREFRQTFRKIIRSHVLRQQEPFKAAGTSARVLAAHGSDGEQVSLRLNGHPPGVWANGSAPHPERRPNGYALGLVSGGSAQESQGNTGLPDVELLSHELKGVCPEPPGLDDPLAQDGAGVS

`CC(C)=CCn1cc2c(nc(N)n3nc(-c4ccco4)nc23)n1` gave a Ki (Adenosine receptor A2a [1]) of 0.8 nM, a Ratio [2] of 0.014 and a Ki (Adenosine receptor A3 [3]) of 811 nM. It also gave an inhibition [4] of 12%, a Ki (Adenosine receptor A1 [5]) of 5.42 nM and a Ki (Adenosine receptor A2b [6]) of 12 nM. For the same compound, the Ratio [7] was 0.006.
Compound `CCn1cc2c(nc(NC(=O)Nc3ccc(OC)cc3)n3nc(-c4ccco4)nc23)n1` has a Ki (Adenosine receptor A3 [8]) of 0.6 nM, an IC50 (Adenosine receptor A3 [9]) of 4.8 nM and a Ratio [2] of 408. The Ki (Adenosine receptor A2b [10]) was 245 nM and the Ratio [7] was 1710.
Work on `CCn1cc2c(nc(NC(=O)Nc3cccc(Cl)c3)n3nc(-c4ccco4)nc23)n1` yielded a Ki (Adenosine receptor A3 [11]) of 1.6 nM, a Ratio [2] of 93.7 and a Ki (Adenosine receptor A2b [12]) of 150 nM. It also gave an inhibition [13] of 68%, a Ki (Adenosine receptor A2a [14]) of 180 nM and an IC50 (Adenosine receptor A3 [15]) of 14.8 nM. The Ratio [7] was 155.
`COc1ccc(NC(=O)Nc2nc3nn(CCc4ccccc4)cc3c3nc(-c4ccco4)nn23)cc1` was tested, and the Ki (Adenosine receptor A3 [16]) was 0.98 nM, the Ratio [2] was 82.6 and the Ki (Adenosine receptor A2b [17]) was 81 nM. The Ratio [7] was 205 and the IC50 (Adenosine receptor A3 [18]) was 13.9 nM.
`COc1ccc(NC(=O)Nc2nc3ccc(Cl)cc3c3nc(-c4ccco4)nn23)cc1` gave a Ratio [2] of 158, an inhibition [19] of 97% and a Ki (Adenosine receptor A1 [20]) of 7.6 nM. For the same compound, the Ki (Adenosine receptor A2a [21]) was 9.4 nM, the IC50 (Adenosine receptor A3 [22]) was 2 nM and the Ratio [7] was 43. It also gave a Ki (Adenosine receptor A2b [23]) of 22 nM.
Compound `CC(C)CCn1cc2c(nc(NC(=O)Nc3cccc(Cl)c3)n3nc(-c4ccco4)nc23)n1` has a Ratio [2] of 1.5, a Ki (Adenosine receptor A3 [24]) of 40 nM and a Ki (Adenosine receptor A2a [25]) of 115 nM. For the same compound, the inhibition [26] was 45%, the Ki (Adenosine receptor A2b [27]) was 61 nM and the Ratio [7] was 2.5. The Ki (Adenosine receptor A1 [28]) was 100 nM.
Compound `CC(C)CCn1cc2c(nc(N)n3nc(-c4ccco4)nc23)n1` has a Ki (Adenosine receptor A2b [29]) of 9.1 nM, a Ratio [2] of 0.013 and an inhibition [30] of 14%. The Ki (Adenosine receptor A3 [31]) was 700 nM, the Ratio [7] was 0.002 and the Ki (Adenosine receptor A1 [32]) was 2 nM.
